Our source for the IC50 and Activity values is ChEMBL document CHEMBL4312005, “Optimization of pyrrolizine-based Schiff bases with 4-thiazolidinone motif: Design, synthesis and investigation of cytotoxicity and anti-inflammatory potency” (Eur J Med Chem, 2020).

In test [1] the target is Prostaglandin G/H synthase 1 (Homo sapiens, UniProt P23219). Put plainly: Inhibition of human COX1 using arachidonic acid as substrate incubated for 2 mins by ELISA method. (In general: ELISA stands for enzyme-linked immunosorbent assay.)
Prostaglandin G/H synthase 1, sequence (P23219 whole entry): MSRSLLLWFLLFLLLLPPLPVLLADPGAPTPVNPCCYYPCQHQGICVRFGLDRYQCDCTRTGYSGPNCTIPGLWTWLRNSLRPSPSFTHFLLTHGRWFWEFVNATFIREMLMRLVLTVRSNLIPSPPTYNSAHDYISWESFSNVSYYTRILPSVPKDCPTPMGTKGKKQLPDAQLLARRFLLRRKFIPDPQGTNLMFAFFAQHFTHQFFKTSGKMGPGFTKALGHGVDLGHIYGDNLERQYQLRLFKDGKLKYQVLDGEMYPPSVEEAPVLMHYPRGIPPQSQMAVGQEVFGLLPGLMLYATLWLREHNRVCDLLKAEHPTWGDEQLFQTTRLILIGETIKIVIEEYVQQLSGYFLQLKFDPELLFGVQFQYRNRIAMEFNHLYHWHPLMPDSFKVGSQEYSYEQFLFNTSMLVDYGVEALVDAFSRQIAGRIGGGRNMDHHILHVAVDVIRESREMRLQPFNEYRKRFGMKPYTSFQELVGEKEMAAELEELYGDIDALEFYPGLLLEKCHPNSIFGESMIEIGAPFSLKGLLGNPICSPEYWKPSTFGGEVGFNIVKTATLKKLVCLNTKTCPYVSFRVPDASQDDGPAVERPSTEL
Test [2] concerns the target Tyrosine-protein kinase Blk (Homo sapiens) (UniProt P51451). Kind of test: Inhibition of recombinant human N-terminal GST-tagged full length BLK expressed in baculovirus infected Sf9 insect cells assessed as enzyme activity incubated for 15 mins by [gamma-33]ATP based scintillation counting method relative to control. Set-up: scale not given: the % may be the effect or the level left.

The target in test [3] is Epidermal growth factor receptor (Homo sapiens) (UniProt P00533). Kind of test: Inhibition of EGFR (unknown origin) assessed as enzyme activity incubated for 15 mins by [gamma-33]ATP based scintillation counting method relative to control. Set-up: scale not given: the % may be the effect or the level left.
Epidermal growth factor receptor (Homo sapiens), sequence (P00533 whole entry, canonical isoform): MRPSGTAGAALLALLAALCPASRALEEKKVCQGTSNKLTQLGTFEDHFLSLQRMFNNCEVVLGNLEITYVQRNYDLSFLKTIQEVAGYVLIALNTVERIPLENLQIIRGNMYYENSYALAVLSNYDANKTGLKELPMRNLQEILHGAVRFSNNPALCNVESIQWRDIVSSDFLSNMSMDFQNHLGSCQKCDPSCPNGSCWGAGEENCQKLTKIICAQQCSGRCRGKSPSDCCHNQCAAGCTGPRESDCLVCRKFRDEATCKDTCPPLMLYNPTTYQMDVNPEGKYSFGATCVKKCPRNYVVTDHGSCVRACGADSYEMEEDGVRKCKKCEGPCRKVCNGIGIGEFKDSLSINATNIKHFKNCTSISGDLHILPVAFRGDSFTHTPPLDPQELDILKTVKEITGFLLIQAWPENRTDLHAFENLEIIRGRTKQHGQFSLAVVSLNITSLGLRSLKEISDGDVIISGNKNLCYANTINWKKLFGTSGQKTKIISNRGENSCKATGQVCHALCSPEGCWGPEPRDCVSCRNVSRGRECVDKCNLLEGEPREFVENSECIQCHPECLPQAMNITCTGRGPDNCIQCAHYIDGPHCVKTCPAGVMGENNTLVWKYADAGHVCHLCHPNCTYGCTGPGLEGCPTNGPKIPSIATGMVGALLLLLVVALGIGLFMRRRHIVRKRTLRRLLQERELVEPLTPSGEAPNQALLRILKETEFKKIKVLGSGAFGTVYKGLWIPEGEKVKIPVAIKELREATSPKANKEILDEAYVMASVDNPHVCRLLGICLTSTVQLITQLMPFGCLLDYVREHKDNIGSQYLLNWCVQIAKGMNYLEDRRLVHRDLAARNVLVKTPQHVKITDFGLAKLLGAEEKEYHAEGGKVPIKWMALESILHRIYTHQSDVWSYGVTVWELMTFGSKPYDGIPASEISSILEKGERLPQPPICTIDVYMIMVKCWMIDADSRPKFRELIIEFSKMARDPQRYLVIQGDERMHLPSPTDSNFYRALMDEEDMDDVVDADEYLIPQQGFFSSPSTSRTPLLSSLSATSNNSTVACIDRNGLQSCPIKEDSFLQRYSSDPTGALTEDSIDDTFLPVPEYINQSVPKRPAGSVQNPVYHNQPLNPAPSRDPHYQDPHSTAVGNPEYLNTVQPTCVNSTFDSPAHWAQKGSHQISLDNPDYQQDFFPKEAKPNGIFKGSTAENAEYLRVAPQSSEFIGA
The target in test [4] is Casein kinase I isoform alpha (Homo sapiens) (UniProt P48729). Put plainly: Inhibition of CK1alpha1 (unknown origin) assessed as enzyme activity incubated for 15 mins by [gamma-33]ATP based scintillation counting method relative to control. On the set-up: scale not given: the % may be the effect or the level left.
Casein kinase I isoform alpha (Homo sapiens), sequence (P48729 2-337 limits assumed): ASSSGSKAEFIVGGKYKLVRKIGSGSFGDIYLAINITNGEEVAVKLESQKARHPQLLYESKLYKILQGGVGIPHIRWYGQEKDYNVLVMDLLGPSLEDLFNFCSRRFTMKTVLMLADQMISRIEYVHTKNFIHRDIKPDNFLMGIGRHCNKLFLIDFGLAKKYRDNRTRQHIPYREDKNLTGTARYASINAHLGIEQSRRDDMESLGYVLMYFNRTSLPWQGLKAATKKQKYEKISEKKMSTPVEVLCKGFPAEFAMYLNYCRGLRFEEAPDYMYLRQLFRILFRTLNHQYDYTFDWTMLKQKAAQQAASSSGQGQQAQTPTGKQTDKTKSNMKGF
Test [5] deals with T1, Aurora kinase A (Homo sapiens) (UniProt O14965).
T1 sequence (whole entry): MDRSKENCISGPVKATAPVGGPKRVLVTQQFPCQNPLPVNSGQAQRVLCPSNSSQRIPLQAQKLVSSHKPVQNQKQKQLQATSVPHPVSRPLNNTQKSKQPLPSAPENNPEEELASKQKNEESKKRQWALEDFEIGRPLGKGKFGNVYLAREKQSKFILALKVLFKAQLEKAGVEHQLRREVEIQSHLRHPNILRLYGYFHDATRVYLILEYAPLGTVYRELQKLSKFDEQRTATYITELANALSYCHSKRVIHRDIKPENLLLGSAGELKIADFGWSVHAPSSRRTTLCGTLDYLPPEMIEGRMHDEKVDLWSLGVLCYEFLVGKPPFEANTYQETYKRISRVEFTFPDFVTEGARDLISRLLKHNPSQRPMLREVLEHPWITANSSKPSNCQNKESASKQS
Kind of test: Inhibition of recombinant human N-terminal GST-tagged full length Aurora A expressed in baculovirus infected Sf9 insect cells assessed as enzyme activity incubated for 15 mins by [gamma-33]ATP based scintillation counting method relative to control. Set-up: scale not given: the % may be the effect or the level left.

The target in test [6] is T2, Rhodopsin kinase GRK1 (Homo sapiens) (UniProt Q15835).
T2 sequence (whole entry): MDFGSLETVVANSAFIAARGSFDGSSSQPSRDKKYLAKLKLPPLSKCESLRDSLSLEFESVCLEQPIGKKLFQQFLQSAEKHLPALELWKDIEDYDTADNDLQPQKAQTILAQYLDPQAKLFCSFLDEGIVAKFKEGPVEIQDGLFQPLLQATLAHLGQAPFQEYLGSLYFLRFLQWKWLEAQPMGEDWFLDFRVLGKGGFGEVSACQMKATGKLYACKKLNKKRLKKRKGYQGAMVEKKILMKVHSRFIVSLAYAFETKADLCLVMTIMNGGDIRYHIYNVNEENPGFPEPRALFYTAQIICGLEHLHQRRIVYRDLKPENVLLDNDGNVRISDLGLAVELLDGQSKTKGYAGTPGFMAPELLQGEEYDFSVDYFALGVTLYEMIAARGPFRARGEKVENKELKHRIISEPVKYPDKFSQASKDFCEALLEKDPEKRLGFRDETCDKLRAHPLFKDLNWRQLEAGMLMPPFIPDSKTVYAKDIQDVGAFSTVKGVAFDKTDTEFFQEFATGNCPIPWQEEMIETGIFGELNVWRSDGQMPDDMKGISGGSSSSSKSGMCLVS
Put plainly: Inhibition of GRK1 (unknown origin) assessed as enzyme activity incubated for 15 mins by [gamma-33]ATP based scintillation counting method relative to control. Set-up: scale not given: the % may be the effect or the level left.

For test [7], the target named is T3, Mitogen-activated protein kinase kinase kinase 5 (Homo sapiens) (UniProt Q99683).
T3 sequence (whole entry): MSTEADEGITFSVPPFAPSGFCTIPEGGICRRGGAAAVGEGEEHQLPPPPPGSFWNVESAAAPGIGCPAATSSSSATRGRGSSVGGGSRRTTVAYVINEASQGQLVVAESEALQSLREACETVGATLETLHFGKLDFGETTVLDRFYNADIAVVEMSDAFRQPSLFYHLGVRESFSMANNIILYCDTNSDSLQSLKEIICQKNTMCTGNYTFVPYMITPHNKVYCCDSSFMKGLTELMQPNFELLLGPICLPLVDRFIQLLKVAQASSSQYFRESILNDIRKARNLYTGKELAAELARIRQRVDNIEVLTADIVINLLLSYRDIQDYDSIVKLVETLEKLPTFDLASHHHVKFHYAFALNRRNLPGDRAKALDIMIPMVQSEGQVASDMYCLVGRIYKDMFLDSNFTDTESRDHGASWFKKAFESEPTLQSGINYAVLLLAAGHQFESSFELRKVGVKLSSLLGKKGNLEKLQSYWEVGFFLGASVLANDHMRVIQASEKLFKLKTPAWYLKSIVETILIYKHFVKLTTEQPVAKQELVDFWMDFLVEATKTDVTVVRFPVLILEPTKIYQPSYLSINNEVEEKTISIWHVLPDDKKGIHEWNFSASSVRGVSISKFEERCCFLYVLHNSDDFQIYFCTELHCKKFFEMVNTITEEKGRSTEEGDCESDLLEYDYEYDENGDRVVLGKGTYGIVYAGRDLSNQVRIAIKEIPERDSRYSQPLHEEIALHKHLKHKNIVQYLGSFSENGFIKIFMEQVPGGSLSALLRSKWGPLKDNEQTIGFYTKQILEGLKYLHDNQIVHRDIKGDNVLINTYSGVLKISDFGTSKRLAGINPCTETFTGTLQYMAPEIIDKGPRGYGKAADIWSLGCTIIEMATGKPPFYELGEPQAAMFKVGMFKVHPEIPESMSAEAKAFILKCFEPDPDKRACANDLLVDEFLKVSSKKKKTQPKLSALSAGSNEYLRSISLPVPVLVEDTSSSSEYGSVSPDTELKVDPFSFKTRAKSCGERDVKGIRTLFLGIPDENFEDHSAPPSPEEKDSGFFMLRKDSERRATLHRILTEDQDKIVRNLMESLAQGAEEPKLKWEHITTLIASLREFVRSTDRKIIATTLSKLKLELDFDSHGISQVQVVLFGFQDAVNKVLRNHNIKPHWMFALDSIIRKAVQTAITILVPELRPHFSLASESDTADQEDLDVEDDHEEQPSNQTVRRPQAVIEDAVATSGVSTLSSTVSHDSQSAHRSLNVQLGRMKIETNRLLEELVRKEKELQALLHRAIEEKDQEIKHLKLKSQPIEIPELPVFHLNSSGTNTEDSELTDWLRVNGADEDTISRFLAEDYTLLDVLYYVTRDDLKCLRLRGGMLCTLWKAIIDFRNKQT
Kind of test: Inhibition of recombinant human N-terminal GST-tagged ASK1 (649 to 946 residues) expressed in baculovirus infected Sf9 insect cells assessed as enzyme activity incubated for 15 mins by [gamma-33]ATP based scintillation counting method relative to control. On the set-up: scale not given: the % may be the effect or the level left.

The subject of another test is MRC5. Put plainly: Cytotoxicity against human MRC5 cells assessed as reduction in cell growth incubated for 72 hrs by MTT assay. The class given is cell-based. Conditions: MRC5, 72 h. The method in brief: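 MTT assay on MCF-7, A2780, HT29 and normal MRC5 fibroblast lines (ATCC) grown in DMEM with 10% FBS. Cells exposed to compounds for 72 h, then reduced MTT read at 570 nm.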
For orientation: Formazan colour is commonly taken as a measure of viable cells.

Some results are limits rather than exact numbers.

Tyrosine-protein kinase Blk (Homo sapiens), sequence (P51451 2-505 limits assumed): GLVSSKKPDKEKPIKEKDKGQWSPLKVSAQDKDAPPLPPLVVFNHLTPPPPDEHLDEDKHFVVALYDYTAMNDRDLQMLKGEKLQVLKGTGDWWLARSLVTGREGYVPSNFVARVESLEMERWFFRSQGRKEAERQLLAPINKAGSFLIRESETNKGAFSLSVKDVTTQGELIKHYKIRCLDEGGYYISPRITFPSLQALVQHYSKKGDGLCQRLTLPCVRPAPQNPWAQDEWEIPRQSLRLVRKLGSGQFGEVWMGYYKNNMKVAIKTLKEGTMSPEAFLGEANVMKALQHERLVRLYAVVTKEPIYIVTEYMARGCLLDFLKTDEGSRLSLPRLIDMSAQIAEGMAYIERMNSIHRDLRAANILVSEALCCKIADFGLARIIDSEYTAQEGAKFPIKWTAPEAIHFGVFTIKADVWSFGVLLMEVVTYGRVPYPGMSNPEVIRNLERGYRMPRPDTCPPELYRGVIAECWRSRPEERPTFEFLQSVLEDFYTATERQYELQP

As to `CC(C)C/C=N/c1c(C#N)c2n(c1C(=O)Nc1ccc(Br)cc1)CCC2`, the IC50 is above 100 µM in test [1] and 25.8 µM with MRC5. Besides, the Activity in test [2] is 7%; in test [3], 40%; in test [4], 6%; in test [5], 1%; in test [6] it was 1%; in test [7], 26%.

In the case of `Cc1ccc(NC(=O)c2ccc(CN3CCN(C)CC3)cc2)cc1Nc1nccc(-c2cccnc2)n1`, the Activity in test [2] was -3%; in test [3], 13%; in test [4], 0%; in test [5] it was -38%; in test [6] it was 2%; in test [7] it was 5%.

On to `CCC1SCC(=O)N1c1c(C#N)c2n(c1C(=O)Nc1ccccc1)CCC2` (stereo not given), for which the values for the IC50 (in test [1]; in the test with MRC5) were 43.7 µM and 0.63 µM, respectively. In addition, the Activity is 26% in test [2]; 10% in test [3]; -16% in test [4]; -11% in test [5]; -9% in test [6]; -3% in test [7].

Take `CC/C=N/c1c(C#N)c2n(c1C(=O)Nc1ccccc1)CCC2`: the results for the IC50 (in test [1]; in the test with MRC5) were above 100 µM and 3.17 µM, respectively. Besides, the Activity is -32% in test [2]; -10% in test [3]; -23% in test [4]; -8% in test [5]; -10% in test [6]; -14% in test [7].

A word on the IC50: it is the concentration that gives 50% inhibition.
